Consider one molecule from ChEMBL document CHEMBL1781959, “Synthesis and in vitro antitumor activity of substituted quinazoline and quinoxaline derivatives: search for anticancer agent” (Eur J Med Chem, 2011).

The test system of this assay is 786-0. Kind of assay: Growth inhibition of human 786-0 cells after 48 hrs by SRB assay. The class given is functional. As to conditions: 786-0, 48 h. In a few lines: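 NCI 60-panel five-dose assay at 0.01, 0.1, 1, 10 and 100 μM. Cells in RPMI 1640 with 5% FBS and 2 mM L-glutamine, preincubated 24 h, with time-zero plates TCA-fixed. Drug exposure 48 h at 37 °C. Read by SRB staining at 515 nm. GI50 is the concentration where [(Ti−Tz)/(C−Tz)]×100 = 50, taken from log concentration versus % growth curves.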

Take `O=c1c2ccccc2nc(-c2ccco2)n1/N=C/c1ccccc1Cl`: the GI50 is 3.94 µM and net growth stopped (TGI) at 14.9 µM.
